We go through 3 molecules from ChEMBL document CHEMBL4118021, “Studies of TAK1-centered polypharmacology with novel covalent TAK1 inhibitors” (Bioorg Med Chem, 2017).

Type in all cases: cell-based
The target of assay [1] is T1, Serine/threonine-protein kinase TAO3 (Homo sapiens) (UniProt Q9H2K8).
T1 sequence (whole entry): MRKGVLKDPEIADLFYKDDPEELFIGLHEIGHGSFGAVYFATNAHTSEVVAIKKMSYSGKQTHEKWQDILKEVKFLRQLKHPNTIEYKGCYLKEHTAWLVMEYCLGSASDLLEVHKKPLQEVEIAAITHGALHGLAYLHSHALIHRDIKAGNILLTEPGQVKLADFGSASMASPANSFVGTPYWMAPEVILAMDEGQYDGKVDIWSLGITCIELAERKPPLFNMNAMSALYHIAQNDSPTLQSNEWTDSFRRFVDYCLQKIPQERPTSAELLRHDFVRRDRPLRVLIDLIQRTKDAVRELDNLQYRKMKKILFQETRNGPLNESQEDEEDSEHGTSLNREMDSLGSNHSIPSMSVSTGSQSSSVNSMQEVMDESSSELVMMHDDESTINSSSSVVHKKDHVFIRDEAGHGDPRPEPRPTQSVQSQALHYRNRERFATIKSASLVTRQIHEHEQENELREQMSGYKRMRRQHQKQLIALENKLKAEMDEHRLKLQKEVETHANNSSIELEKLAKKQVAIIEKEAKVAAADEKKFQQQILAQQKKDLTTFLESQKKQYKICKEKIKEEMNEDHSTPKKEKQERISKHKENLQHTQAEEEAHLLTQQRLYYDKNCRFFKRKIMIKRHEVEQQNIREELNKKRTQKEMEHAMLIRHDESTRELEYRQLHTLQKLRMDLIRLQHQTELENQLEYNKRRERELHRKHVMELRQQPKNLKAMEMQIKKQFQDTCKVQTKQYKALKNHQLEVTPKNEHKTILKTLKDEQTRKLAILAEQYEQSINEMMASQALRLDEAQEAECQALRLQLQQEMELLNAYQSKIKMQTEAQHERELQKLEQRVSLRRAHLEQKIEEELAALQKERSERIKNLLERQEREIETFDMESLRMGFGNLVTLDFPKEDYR
The assay is described as follows: Inhibition of TAO3 in human SKCO1 cells at 1 uM after 4 hrs using biotin labeled DIKAGNILLTEPGQVK probe by mass-spectrometric analysis relative to control. An outline of the steps:
(§1)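 Live SK-CO-1 cells exposed to compound at 1 μM or DMSO for 4 h (KiNativ). Lysates then labeled with lysine-reactive ATP/ADP-biotin probe, and probe-labeled kinase peptides quantified by mass spectrometry. Percent inhibition of probe-dependent recovery calculated relative to DMSO-treated cells.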

The target in assay [2] is T2, Serine/threonine-protein kinase 4 (Homo sapiens) (UniProt Q13043).
T2 sequence (whole entry): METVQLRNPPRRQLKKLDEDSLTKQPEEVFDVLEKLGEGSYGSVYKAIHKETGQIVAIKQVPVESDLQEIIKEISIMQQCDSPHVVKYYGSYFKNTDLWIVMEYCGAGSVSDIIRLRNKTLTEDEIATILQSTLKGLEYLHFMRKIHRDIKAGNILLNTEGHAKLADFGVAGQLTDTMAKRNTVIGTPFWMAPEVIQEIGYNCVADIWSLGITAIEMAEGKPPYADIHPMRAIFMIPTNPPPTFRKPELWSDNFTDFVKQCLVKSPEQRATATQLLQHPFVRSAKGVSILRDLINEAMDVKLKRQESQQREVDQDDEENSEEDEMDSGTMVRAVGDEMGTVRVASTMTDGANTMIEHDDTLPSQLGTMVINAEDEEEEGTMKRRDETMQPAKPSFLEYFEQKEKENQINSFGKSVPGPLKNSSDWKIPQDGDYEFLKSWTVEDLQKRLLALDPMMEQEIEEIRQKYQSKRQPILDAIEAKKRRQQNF
Put plainly: Inhibition of MST1 in human SKCO1 cells at 1 uM after 4 hrs using biotin labeled ETGQIVAIKQVPVESDLQEIIK probe by mass-spectrometric analysis relative to control. An outline of the steps:
as §1

Assay [3] concerns the target Serine/threonine-protein kinase SMG1 (Homo sapiens) (UniProt Q96Q15). Put plainly: Inhibition of SMG1 in human SKCO1 cells at 1 uM after 4 hrs using biotin labeled DTVTIHSVGGTITILPTKTKPK probe by mass-spectrometric analysis relative to control. A digest of the protocol:
as §1

The target of assay [4] is Cyclin-dependent kinase 18 (Homo sapiens) (UniProt Q07002). The assay is described as follows: Inhibition of PCTAIRE3 in human SKCO1 cells at 1 uM after 4 hrs using biotin labeled DLKPQNLLINER probe by mass-spectrometric analysis relative to control. A digest of the protocol:
as §1

For assay [5], the target named is Mitogen-activated protein kinase kinase kinase 1 (Homo sapiens) (UniProt Q13233). The assay is described as follows: Inhibition of MAP3K1 in human SKCO1 cells at 1 uM after 4 hrs using biotin labeled DVKGANLLIDSTGQR probe by mass-spectrometric analysis relative to control.
Mitogen-activated protein kinase kinase kinase 1 (Homo sapiens), sequence (Q13233 whole entry): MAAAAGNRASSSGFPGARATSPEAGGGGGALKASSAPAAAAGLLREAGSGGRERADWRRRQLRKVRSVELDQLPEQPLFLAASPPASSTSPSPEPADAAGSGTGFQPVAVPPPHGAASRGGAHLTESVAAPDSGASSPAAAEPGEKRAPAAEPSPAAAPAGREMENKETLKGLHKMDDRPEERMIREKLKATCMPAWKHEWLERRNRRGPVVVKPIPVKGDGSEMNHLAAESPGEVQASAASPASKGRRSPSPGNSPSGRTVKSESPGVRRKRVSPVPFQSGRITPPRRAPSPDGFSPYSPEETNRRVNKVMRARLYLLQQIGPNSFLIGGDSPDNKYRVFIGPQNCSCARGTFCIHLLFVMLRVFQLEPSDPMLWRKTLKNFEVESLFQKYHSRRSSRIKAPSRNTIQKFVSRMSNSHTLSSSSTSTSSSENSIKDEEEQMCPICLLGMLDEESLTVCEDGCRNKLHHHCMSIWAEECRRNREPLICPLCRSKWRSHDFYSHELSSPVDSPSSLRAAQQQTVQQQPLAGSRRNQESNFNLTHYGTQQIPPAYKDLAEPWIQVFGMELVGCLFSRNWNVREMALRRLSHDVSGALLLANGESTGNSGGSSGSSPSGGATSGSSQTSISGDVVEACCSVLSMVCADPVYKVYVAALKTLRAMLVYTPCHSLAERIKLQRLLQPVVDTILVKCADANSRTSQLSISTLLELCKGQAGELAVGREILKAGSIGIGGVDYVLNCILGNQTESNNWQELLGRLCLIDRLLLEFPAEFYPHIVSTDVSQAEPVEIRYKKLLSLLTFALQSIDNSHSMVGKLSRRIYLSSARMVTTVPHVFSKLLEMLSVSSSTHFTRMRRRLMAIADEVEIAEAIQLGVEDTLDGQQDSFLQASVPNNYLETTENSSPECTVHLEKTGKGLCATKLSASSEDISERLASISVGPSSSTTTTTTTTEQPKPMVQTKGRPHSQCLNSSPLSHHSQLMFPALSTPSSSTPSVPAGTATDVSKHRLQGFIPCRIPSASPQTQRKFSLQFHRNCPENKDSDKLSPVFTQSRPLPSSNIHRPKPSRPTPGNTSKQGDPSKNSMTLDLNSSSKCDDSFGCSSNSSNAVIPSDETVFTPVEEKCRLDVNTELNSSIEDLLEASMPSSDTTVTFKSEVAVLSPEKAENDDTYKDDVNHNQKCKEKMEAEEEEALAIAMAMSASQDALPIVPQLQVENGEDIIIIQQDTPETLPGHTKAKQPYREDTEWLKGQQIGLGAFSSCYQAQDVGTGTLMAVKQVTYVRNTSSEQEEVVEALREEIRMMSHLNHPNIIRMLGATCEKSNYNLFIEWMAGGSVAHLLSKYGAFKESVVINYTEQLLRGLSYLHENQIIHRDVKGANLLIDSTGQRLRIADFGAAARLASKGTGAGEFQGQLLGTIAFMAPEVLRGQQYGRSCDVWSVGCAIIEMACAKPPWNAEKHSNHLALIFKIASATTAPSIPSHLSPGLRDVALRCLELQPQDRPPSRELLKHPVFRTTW
In assay [6] the target is 1-phosphatidylinositol 3-phosphate 5-kinase (Homo sapiens) (UniProt Q9Y2I7). Put plainly: Inhibition of PIP5K3 in human SKCO1 cells at 1 uM after 4 hrs using biotin labeled GGKSGAAFYATEDDRFILK probe by mass-spectrometric analysis relative to control. An outline of the steps: as §1
For assay [7], the target named is Bone morphogenetic protein receptor type-1A (Homo sapiens) (UniProt P36894). Put plainly: Inhibition of BMPR1A in human SKCO1 cells at 1 uM after 4 hrs using biotin labeled SKNILIK probe by mass-spectrometric analysis relative to control.
In assay [8] the target is T3, Serine/threonine-protein kinase tousled-like 1 (Homo sapiens) (UniProt Q9UKI8).
T3 sequence (whole entry): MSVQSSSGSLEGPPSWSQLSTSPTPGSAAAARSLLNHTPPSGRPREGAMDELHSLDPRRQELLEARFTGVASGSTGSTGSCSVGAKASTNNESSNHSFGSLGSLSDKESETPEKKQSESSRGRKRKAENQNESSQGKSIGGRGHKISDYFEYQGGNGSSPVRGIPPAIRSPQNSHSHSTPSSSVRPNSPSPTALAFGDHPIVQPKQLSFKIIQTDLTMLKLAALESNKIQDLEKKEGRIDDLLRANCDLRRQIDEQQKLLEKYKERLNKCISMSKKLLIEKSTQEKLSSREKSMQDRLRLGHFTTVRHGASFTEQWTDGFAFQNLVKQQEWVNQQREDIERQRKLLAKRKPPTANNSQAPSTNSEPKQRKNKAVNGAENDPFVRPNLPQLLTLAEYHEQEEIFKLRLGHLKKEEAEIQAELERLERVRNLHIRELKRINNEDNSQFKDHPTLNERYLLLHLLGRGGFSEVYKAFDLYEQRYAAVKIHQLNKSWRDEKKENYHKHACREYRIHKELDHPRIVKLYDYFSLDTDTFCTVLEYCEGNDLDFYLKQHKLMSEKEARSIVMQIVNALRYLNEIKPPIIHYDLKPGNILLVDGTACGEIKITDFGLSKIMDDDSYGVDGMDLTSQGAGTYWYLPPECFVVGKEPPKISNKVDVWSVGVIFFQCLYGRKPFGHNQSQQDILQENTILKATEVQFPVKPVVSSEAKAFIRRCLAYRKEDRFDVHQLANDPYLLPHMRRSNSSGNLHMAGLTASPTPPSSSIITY
The assay is described as follows: Inhibition of TLK1 in human SKCO1 cells at 1 uM after 4 hrs using biotin labeled YLNEIKPPIIHYDLKPGNILLVDGTACEIK probe by mass-spectrometric analysis relative to control. An outline of the steps:
as §1

Serine/threonine-protein kinase SMG1 (Homo sapiens), sequence (Q96Q15 whole entry): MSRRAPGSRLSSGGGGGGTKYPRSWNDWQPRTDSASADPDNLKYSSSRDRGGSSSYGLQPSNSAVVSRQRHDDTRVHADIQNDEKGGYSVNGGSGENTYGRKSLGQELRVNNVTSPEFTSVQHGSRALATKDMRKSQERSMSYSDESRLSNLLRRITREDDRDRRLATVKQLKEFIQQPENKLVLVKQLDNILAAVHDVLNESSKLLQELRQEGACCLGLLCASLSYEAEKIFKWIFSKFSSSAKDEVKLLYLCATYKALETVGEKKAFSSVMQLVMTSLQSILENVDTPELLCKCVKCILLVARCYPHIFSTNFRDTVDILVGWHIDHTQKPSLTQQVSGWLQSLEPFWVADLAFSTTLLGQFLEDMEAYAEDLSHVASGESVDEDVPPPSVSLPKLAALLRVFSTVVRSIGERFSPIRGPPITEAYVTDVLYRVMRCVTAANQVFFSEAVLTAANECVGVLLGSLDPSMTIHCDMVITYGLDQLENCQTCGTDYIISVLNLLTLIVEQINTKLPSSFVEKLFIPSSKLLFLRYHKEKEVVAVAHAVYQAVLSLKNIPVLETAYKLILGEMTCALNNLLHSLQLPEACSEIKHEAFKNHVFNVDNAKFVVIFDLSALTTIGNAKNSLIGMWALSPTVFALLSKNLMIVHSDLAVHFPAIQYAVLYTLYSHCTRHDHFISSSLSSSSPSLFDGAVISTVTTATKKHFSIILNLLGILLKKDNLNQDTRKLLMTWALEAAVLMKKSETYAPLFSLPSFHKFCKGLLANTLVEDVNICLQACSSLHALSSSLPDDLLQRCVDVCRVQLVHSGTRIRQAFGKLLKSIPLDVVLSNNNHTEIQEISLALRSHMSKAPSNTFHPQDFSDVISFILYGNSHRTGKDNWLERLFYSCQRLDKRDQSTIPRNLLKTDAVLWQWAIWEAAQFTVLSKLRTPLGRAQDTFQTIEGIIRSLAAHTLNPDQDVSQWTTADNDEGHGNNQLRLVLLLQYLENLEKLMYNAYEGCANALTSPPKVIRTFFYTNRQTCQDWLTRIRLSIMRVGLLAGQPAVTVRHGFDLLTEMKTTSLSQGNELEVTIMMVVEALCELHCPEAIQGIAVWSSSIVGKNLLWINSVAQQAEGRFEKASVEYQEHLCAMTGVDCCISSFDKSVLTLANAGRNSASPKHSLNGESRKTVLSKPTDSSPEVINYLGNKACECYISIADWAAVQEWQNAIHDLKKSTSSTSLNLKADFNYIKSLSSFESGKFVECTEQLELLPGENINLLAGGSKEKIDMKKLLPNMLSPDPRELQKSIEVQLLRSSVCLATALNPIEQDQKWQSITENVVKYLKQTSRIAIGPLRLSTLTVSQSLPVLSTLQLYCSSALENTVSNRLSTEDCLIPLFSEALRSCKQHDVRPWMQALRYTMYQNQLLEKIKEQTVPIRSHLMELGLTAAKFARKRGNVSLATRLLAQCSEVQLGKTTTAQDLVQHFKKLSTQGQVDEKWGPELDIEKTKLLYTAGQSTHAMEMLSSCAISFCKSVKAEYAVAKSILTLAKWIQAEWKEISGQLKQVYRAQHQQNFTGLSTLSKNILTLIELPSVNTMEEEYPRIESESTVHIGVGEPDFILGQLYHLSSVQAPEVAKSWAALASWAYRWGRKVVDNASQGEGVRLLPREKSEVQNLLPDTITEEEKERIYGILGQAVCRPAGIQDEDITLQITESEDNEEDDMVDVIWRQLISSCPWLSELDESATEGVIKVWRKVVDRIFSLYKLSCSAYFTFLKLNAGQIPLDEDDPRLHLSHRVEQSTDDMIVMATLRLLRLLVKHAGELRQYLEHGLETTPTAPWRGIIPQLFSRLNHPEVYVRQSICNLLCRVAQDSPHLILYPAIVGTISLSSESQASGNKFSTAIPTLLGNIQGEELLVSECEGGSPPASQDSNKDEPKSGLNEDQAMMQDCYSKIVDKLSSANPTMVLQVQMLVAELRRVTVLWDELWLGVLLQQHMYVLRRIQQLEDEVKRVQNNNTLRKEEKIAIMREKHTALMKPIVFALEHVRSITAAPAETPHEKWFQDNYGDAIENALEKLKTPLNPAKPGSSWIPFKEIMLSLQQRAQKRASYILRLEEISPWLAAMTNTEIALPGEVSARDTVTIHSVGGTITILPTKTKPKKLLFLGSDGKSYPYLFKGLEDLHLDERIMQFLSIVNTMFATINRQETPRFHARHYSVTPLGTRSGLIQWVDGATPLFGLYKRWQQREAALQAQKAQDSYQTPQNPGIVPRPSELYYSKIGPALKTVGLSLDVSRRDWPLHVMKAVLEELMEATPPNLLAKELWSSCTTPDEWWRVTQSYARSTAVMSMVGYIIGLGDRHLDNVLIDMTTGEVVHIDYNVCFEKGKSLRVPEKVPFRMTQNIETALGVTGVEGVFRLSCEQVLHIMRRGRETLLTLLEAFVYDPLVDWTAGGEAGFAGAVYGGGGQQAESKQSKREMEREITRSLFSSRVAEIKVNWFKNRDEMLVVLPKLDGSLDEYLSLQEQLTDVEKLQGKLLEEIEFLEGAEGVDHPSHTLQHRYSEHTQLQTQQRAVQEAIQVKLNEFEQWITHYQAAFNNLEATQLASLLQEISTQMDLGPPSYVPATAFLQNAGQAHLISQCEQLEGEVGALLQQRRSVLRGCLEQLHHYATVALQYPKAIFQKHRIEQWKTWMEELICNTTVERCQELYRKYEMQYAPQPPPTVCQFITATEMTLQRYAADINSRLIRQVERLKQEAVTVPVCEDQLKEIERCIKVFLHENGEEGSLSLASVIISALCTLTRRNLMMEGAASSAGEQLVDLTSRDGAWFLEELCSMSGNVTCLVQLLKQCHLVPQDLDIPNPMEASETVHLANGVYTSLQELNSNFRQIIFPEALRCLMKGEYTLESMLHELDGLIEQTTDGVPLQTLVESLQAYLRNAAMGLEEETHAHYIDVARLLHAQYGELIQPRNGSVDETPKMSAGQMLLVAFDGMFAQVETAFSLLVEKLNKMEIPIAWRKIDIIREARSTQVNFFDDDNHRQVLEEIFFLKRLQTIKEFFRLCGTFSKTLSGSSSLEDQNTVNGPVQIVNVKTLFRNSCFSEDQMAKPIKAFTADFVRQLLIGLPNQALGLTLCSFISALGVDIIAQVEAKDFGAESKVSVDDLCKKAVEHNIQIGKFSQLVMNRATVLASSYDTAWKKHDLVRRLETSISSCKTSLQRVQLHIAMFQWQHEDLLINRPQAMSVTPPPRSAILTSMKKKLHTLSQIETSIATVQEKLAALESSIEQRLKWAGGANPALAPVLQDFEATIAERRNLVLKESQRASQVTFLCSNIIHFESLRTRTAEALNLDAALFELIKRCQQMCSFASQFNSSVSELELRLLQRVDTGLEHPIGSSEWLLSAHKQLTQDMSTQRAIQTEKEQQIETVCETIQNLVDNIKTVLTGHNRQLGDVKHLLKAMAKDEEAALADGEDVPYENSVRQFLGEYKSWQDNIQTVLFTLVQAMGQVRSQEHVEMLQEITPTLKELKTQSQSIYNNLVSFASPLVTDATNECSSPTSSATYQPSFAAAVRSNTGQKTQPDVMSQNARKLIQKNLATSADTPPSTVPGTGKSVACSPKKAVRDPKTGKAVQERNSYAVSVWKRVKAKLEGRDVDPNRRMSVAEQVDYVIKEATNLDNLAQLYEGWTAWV

The inhibition is the drop in the measured response relative to a control, in per cent. Take `C=CC(=O)Nc1ccccc1Nc1nc(Nc2ccc(N3CCN(C)CC3)cc2)ncc1Cl`: the inhibition in assay [1] was 13.1%; in assay [2], -6.4%; in assay [3], 0.8%; in assay [4] it was -3.2%; in assay [5] it was 78.5%; in assay [6] it was 61.5%. In addition, the inhibition in assay [7] was 28%; in assay [8] it was 2.3%.
`COc1cc(O)c2c(c1)/C=C/C[C@H](O)[C@H](O)C(=O)/C=C\C[C@H](C)OC2=O`: the inhibition was 39.4% in assay [1]; -4.7% in assay [2]; -8.2% in assay [3]; -6.3% in assay [4]; 51.4% in assay [5]; 64.9% in assay [6]. Also, the inhibition in assay [7] was 73.1%; in assay [8] it was 19.3%.
For `C=CC(=O)Nc1ccccc1Oc1nc(Nc2cnn(CCOC)c2)ncc1Cl`, the inhibition is 9.6% in assay [1]; -0.9% in assay [2]; 16.4% in assay [3]; -5.9% in assay [4]; 59.7% in assay [5]; 54.1% in assay [6]. Further, the inhibition in assay [7] was found to be 19.9%; in assay [8], 11.3%.
